RGS4 pot: potentiators or activators of RGS4 | HEK293 M3R/inducible RGS4, carbachol calcium flux Fluo4; hits give low values | 310,000 compounds, 0.92% hits | B-score at 10 µM;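 active = B-score of the integrated calcium signal more than 4 SD below the library mean, with starting fluorescence not abnormally high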;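 note: negative B-score means reduced calcium response which marks RGS4 activation or potentiation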
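test system = M3R-expressing HEK293 line, RGS4 induced by doxycycline | probe or stimulus = carbachol at ECmax as muscarinic agonist stimulus | timing = dye loading 30 min 37 °C, buffer rest 30 min RT | signal = calcium dye Fluo4 fluorescence | evaluation = B score from integrated fluorescence ratio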
RGS4 inh: inhibitors of human RGS4 | P49798 | HEK293 M3R/RGS4 inducible, Fluo-4 calcium flux; hits give high values; triggered by carbachol at its EC20 | B-score at 10 µM | 310,000 compounds, 0.45% hits | AID 463165;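 active = B-score, a plate-corrected calcium signal, over three deviations above library mean, with baseline fluorescence within five deviations of library mean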;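 note: RGS4 expression induced by doxycycline in cells with stable M3 receptor; B-score is computed from the integrated fluorescence ratio over baseline after carbachol; higher B-score means a larger calcium signal and so more RGS4 inhibition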
Target sequence (P49798 whole entry, looked up): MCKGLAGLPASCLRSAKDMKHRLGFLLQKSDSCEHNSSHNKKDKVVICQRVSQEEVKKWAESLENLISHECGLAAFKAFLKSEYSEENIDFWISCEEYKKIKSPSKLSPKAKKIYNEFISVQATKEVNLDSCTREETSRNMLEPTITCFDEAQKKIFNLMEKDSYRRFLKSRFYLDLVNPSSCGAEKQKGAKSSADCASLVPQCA
MrgX1 antag: antagonists of human MrgX1 receptor. MRGX1-HEK293 calcium flux, Fluo-4, BAM8-22 antagonism; hits give low values. B-score at 10 µM. 310,000 compounds, 1.3% hits. Q96LB2;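 active = calcium-response B-score plate-corrected more than 3 library SD below zero, starting fluorescence within 5 deviations, no agonist response on first addition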;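 note: peak minus trough fluorescence over baseline after final BAM8-22 challenge near maximal dose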
Target sequence (Q96LB2 whole entry, looked up): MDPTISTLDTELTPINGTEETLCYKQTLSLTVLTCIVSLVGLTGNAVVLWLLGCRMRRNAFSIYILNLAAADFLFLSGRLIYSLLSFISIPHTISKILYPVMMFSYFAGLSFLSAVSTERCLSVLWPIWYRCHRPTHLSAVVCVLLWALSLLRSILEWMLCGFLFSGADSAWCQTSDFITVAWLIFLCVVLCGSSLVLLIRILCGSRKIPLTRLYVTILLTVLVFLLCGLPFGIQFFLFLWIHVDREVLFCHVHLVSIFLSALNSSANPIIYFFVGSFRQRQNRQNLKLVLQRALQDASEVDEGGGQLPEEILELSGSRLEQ
MrgX1 ag: human MrgX1 receptor agonism, primary screen; MrgX1-HEK293 cells, Fluo-4 calcium fluorescence, agonist mode; hits give high values; 310,000 compounds, 0.44% hits; AID 588627; B-score at 10 µM;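 active = calcium response B-score plate-corrected fluorescence ratio at least 3 library SD, with starting fluorescence B-score inside 5 SD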
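Material – MrgX1-expressing HEK293 cells · Input – 15,000 cells seeded per well · Dosing – compound as first of three additions · Times – overnight seeding, then 1 h dark dye loading · Measured by – kinetic Fluo-4 NW fluorescence of intracellular calcium · Read-out – B-scored fluorescence response ratio · Benchmarks – positive and negative control wells on each plate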
MrgX1 PAM: human MrgX1 positive allosteric modulation, primary screen; B-score at 10 µM; 310,000 compounds, 0.63% hits; Q96LB2; MrgX1-HEK293, Fluo-4 calcium flux, FDSS; hits give high values;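 active = plate-corrected calcium response at least 3 library SD above typical, normal starting fluorescence, not activating the receptor alone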;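 note: compound read alongside a low EC10 to EC30 dose of BAM8-22 agonist; peak minus trough fluorescence over baseline measured at the second addition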
MrgX1 ag reconf: confirmation of human MrgX1 receptor agonists; 600 compounds, 78% hits; activation, % at 10 µM; MrgX1-HEK293, Fluo-4 calcium fluorescence, FDSS; shares compounds with MrgX1 ag;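 active = calcium signal rise, corrected for plate position, at least 3 library SD high, with starting brightness within 5 such deviations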
HEK293 Ca flux: activity in parental HEK293 cells lacking MrgX1. shares compounds with MrgX1 antag. Fluo-4 calcium fluorescence, FDSS. fluorescence ratio F(max-min)/F0 at 10 µM. 4,000 compounds, 2% hits;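 active = duplicate-averaged calcium fluorescence ratio at least three times the standard deviation of buffer wells, a nonspecific response in parental cells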
HEK293 Ca counter: counter-screen for MrgX1 allosteric activators: effect in parental HEK293 cells. fluorescence ratio F(max-min)/F0 at 10 µM. parental HEK293 calcium flux, Fluo-4 fluorescence ratio; hits give high values. shares compounds with MrgX1 antag. 4,000 compounds, 0.4% hits;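 active = calcium fluorescence ratio, averaged over duplicates, at least 3 SD of the buffer-well ratio, meaning a nonspecific response in receptor-free cells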;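 note: untransfected parental HEK293 lacking MrgX1 used as counterscreen for MrgX1 allosteric activators; fluorescence change taken during the second addition on a kinetic imager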
HEK293 Ca cntr2: MrgX1 activator counter-screen hit in parental HEK293 cells | 4,000 compounds, 8.7% hits | shares compounds with MrgX1 antag | fluorescence ratio F(max-min)/F0 at 10 µM | Fluo-4 calcium fluorescence (FDSS); hits give high values | AID 624115;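 active = calcium fluorescence ratio at least three times the spread of buffer wells, meaning a non-specific response in parental cells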
Active calls of the source: *; i = inactive; x = no result given. Sampled rows, rich in hits. Any-hit rate of the full collection: about 3.5%.

SMILES | RGS4 pot | RGS4 inh | MrgX1 antag | MrgX1 ag | MrgX1 PAM | MrgX1 ag reconf | HEK293 Ca flux | HEK293 Ca counter | HEK293 Ca cntr2
CCOC(=O)N1c2ccccc2Sc2ccccc21 | i | i | i | i | i | x | x | x | x
Cc1nn(Cc2ccccc2)c(Cl)c1/C=C/C(=O)OCC(=O)NC(C)C(C)C (configuration not stated) | i | i | i | i | i | x | x | x | x
CCOC(=O)C(Cc1ccccc1)C(=O)NCc1ccccc1 (configuration not stated) | i | i | i | i | i | x | x | x | x
CN(C)S(=O)(=O)c1cccc(-n2sc3ccccc3c2=O)c1 | x | x | i | 37* | i | 225%* | i | i | 50*
CN1CCN(C(=O)CSc2nc(-c3ccncc3)ccc2C#N)CC1 | i | i | i | 35* | i | 158%* | i | i | i
CC(C)n1c(SCC(=O)NC2CCCCC2)nnc1-c1ccco1 | i | i | i | i | i | x | x | x | x
O=S(=O)(c1ccccc1)c1nnn2c1nc(NC1CCN(Cc3ccccc3)CC1)c1ccccc12 | i | i | i | 60* | i | 274%* | i | i | i
O=C1/C(=C/c2ccc(O)cc2)COc2ccccc21 | i | i | i | i | i | x | x | x | x
CN(C)C(=O)c1cn(-c2ccccc2)nc1-c1cc2ccccc2oc1=O | i | i | i | i | i | x | x | x | x
O=C(CSc1nnc(NC(=O)C2CCC2)s1)NC1CC1 | i | i | i | 40* | i | i | i | i | i
c1ccc(Sc2nc(N3CCCCC3)nc(N3CCCCC3)n2)nc1 | i | i | i | 35* | i | 211%* | i | i | 59*
O=C(O)C(Sc1ccncn1)c1ccccc1 (configuration not stated) | i | i | i | i | i | x | x | x | x
CCOc1ccc(N2C(=O)C3CCCN3C2=O)cc1 (configuration not stated) | i | i | i | i | i | x | x | x | x
Cc1cc(N2CCC(C)CC2)nc(NCc2ccccc2)n1 | -7* | i | i | 46* | i | 148%* | i | i | i
Cc1ccc(-c2n[nH]c(Cc3ccccc3)n2)cc1 | i | i | i | 28* | i | 97%* | i | i | i
CC(=O)c1ccc(N2C(=NC(=O)CCC3CCCC3)SC3CS(=O)(=O)CC32)cc1 (configuration not stated) | i | i | i | i | i | x | x | x | x
CC(C)Cc1cc(C(C)(C)C)ccc1OC(=S)N(C)C | i | i | i | i | i | x | x | x | x
CCCCCC(=O)N/N=C(\C)c1ccccn1 | i | i | i | 86* | i | i | i | i | i
N#Cc1cn(Cc2ccccc2)c2ccccc12 | i | i | i | 30* | i | 161%* | i | i | i
CN1CCc2c(sc3c2C(=O)NC(c2cccs2)N3)C1 (configuration not stated) | i | i | i | 40* | i | i | i | i | i
COc1ccc(CNc2nc(-c3ccccc3)nn2C(=O)c2ccc([N+](=O)[O-])cc2)cc1 | i | i | i | i | i | x | x | x | x
Cc1[nH]n(-c2ccccc2)c(=O)c1C(=O)c1ccc(Cl)cc1 | i | i | i | 37* | i | 116%* | i | i | i
OC(C#Cc1ccccn1)c1cccs1 (configuration not stated) | i | i | i | 44* | i | i | i | i | i
Cc1ccccc1OCC(=O)NNC(=S)NC(=O)c1ccco1 | i | i | i | 71* | i | 327%* | i | i | 62*
O=C(O)c1ccc(-c2ccc(/C=c3/sc4nc5ccccc5n4c3=O)o2)cc1Cl | i | i | i | 81* | i | 465%* | 0.13* | i | 104*
SMILES | RGS4 pot | RGS4 inh | MrgX1 antag | MrgX1 ag | MrgX1 PAM | MrgX1 ag reconf | HEK293 Ca flux | HEK293 Ca counter | HEK293 Ca cntr2
Cc1onc(-c2ccccc2)c1C(=O)NC(=S)NNC(=O)c1ccccc1O | i | i | i | 107* | i | 714%* | i | i | 132*
COCC(=O)n1nc(-c2ccccc2)nc1NCc1ccc(N(C)C)cc1 | i | i | i | i | i | x | x | x | x
N#CC1=C(N)OC2=C(C(=O)CCC2)C1c1cc2c(cc1Cl)OCO2 (configuration not stated) | i | i | i | i | i | x | x | x | x
CC(=O)Nc1ccc(N/C(N)=N/c2nc(C)cc(C)n2)cc1 | i | i | i | i | i | x | x | x | x
Cc1cc(C(=O)NCCc2ccc(Cl)cc2)no1 | i | i | i | i | i | x | x | x | x
CS(=O)(=O)n1nc(-c2ccc(Cl)cc2)nc1N | i | i | i | i | i | x | x | x | x
COc1ccc(/C=C2/C(=N)N3N=C(CC(=O)N4CCCC4)SC3=NC2=O)cc1OC | i | i | i | i | i | x | x | x | x
COc1ccc(C(=O)NNC(=S)NC(=O)c2ccc(OC)cc2)cc1 | i | i | i | 81* | i | 411%* | i | i | 97*
Cc1ccc(CNC(=O)c2ccc(Cl)c(S(N)(=O)=O)c2)n1C | i | i | i | 71* | i | 283%* | i | i | i
COc1ccc(C(=O)c2no[n+]([O-])c2C(=O)c2ccc(OC)cc2)cc1 | i | i | i | 67* | i | 186%* | i | i | 57*
Cc1ccc(Cn2c(N)nc3ccccc32)cc1 | i | i | i | 30* | i | 78%* | i | i | i
Cc1ccc(C)c(S(=O)(=O)C(C#N)c2nc3ccccc3nc2N2CCCC2)c1 (configuration not stated) | i | i | i | i | i | x | x | x | x
Cc1ccc(-n2c(CCC(=O)O)ccc2-c2cccs2)cc1 | i | i | i | 33* | i | 149%* | i | i | i
Cc1cc(NCc2ccccc2)nc2ccccc12 | i | i | i | 83* | i | 293%* | i | i | i
CC(C(=O)C12CC3CC(CC(C3)C1)C2)N1CCOCC1 (configuration not stated) | i | i | i | i | i | x | x | x | x
